Laboratory results from ChEMBL document CHEMBL4043131, “New prodrugs of two pyrimidine acyclic nucleoside phosphonates: Synthesis and antiviral activity” (Bioorg Med Chem, 2017).
Activity calls are given as the source filed them. The calls are words filed in the database; no cut-off is given here.

Tests used:
Human alphaherpesvirus 2 = test: Antiviral activity against Herpes simplex virus 2 G infected in HEL cells assessed as inhibition of virus-induced cytopathic effect; assay type: functional, cell-based; conditions: Human alphaherpesvirus 2, strain G
Summary of the method: (§1)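 Confluent cell monolayers were infected with 100 CCID50 of virus (1 CCID50 = dose infecting 50% of cultures) and incubated with varying compound concentrations. Cytopathicity was scored once complete in untreated infected controls.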

Human alphaherpesvirus 3 [1] = test: Antiviral activity against wild type thymidine kinase expressing Varicella-Zoster virus Oka infected in HEL cells assessed as inhibition of virus-induced plaque formation; assay type: functional, cell-based; conditions: Human alphaherpesvirus 3, Oka
Summary of the method: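 Confluent HEL cultures were inoculated with 20 PFU of VZV and incubated with varying compound concentrations. Plaques were counted once formation was complete in untreated infected controls.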

Human alphaherpesvirus 3 [2] = test: Antiviral activity against wild type thymidine kinase-deficient Varicella-Zoster virus 07-1 infected in HEL cells assessed as inhibition of virus-induced plaque formation; assay type: functional, cell-based; conditions: Human alphaherpesvirus 3, 07-1, HEL
Summary of the method: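 HEL fibroblast monolayers were infected with 20 PFU of VZV and kept with varying compound concentrations. Plaques were counted once formation was complete in untreated infected controls.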

Human betaherpesvirus 5 [3] = test: Antiviral activity against Human cytomegalovirus AD169 infected in HEL cells assessed as inhibition of virus-induced cytopathic effect; assay type: functional, cell-based; conditions: Human betaherpesvirus 5, AD169, HEL; summary of the method: as §1
Human betaherpesvirus 5 [4] = test: Antiviral activity against Human cytomegalovirus Davis infected in HEL cells assessed as inhibition of virus-induced cytopathic effect; assay type: functional, cell-based; conditions: Human betaherpesvirus 5, Davis; summary of the method: as §1
[5] = Cytotoxicity against HEL cells assessed as alteration of cell morphology by microscopic analysis; assay type: cell-based; conditions: human
Summary of the method: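 MCC is the lowest compound concentration causing a microscopically detectable alteration of cell morphology.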

[6] = (§2) Cytotoxicity against HEL cells assessed as reduction in cell growth after 3 days by coulter counter method; assay type: cell-based; conditions: human, HEL cells
Summary of the method: (§3)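 HEL cells were seeded at 5 × 10³ cells/well and grown for 24 h, then given medium containing graded compound concentrations. After 3 days at 37 °C, cells were counted by Coulter counter.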

Coxsackievirus B4 = test: Antiviral activity against Coxsackie virus B4 infected in human HeLA cells assessed as inhibition of virus-induced cytopathic effect; assay type: functional, cell-based; summary of the method: as §1
[7] = Antiviral activity against Respiratory syncytial virus A strain long infected in human HeLA cells assessed as inhibition of virus-induced cytopathic effect; assay type: functional, cell-based; summary of the method: as §1
Human respirovirus 3 = test: Antiviral activity against Parainfluenza virus 3 infected in African green monkey Vero cells assessed as inhibition of virus-induced cytopathic effect; assay type: functional; summary of the method: as §1
[8] = system: Mammalian orthoreovirus 1; test: Antiviral activity against Reovirus-1 infected in African green monkey Vero cells assessed as inhibition of virus-induced cytopathic effect; assay type: functional; summary of the method: as §1
Sindbis virus = test: Antiviral activity against Sindbis virus infected in African green monkey Vero cells assessed as inhibition of virus-induced cytopathic effect; assay type: functional; summary of the method: as §1
Punta Toro virus = test: Antiviral activity against Punta Toro virus infected in African green monkey Vero cells assessed as inhibition of virus-induced cytopathic effect; assay type: functional; summary of the method: as §1
Feline coronavirus = test: Antiviral activity against Feline coronavirus infected in CRFK cells assessed as inhibition of virus-induced cytopathic effect; assay type: functional, cell-based
Human alphaherpesvirus 1 [9] = test: Antiviral activity against wild type Herpes simplex virus 1 KOS infected in HEL cells assessed as inhibition of virus-induced cytopathic effect; assay type: functional, cell-based; conditions: Human alphaherpesvirus 1, KOS
Human alphaherpesvirus 1 [10] = test: Antiviral activity against thymidine kinase-deficient ACV-resistant Herpes simplex virus 1 KOS infected in HEL cells assessed as inhibition of virus-induced cytopathic effect; assay type: functional, cell-based; conditions: Human alphaherpesvirus 1, KOS
Vaccinia virus = test: Antiviral activity against Vaccinia virus Lederle infected in HEL cells assessed as inhibition of virus-induced cytopathic effect; assay type: functional, cell-based; conditions: Orthopoxvirus vaccinia
HEL = test: as §2; assay type: cell-based; conditions: human, hel, 72 h; summary of the method: as §3
[11] = system: Vesicular stomatitis virus; test: Antiviral activity against Vesicular stomatitis virus infected in HEL cells assessed as inhibition of virus-induced cytopathic effect; assay type: functional, cell-based
Influenza A virus = test: Antiviral activity against Influenza A virus (H1N1) infected in HEL cells assessed as inhibition of virus-induced cytopathic effect; assay type: functional, cell-based
Influenza A virus H3N2 = test: Antiviral activity against Influenza A virus H3N2 infected in HEL cells assessed as inhibition of virus-induced cytopathic effect; assay type: functional, cell-based
Influenza B virus = test: Antiviral activity against influenza B virus infected in HEL cells assessed as inhibition of virus-induced cytopathic effect; assay type: functional, cell-based

SMILES	EC50 (Human alphaherpesvirus 2) [µM]	EC50 (Human alphaherpesvirus 3 [1]) [µM]	EC50 (Human alphaherpesvirus 3 [2]) [µM]	EC50 (Human betaherpesvirus 5 [3]) [µM]	EC50 (Human betaherpesvirus 5 [4]) [µM]	MCC [5] [µM]	Activity (Coxsackievirus B4)	Activity [7]	Activity (Human respirovirus 3)	Activity [8]	Activity (Sindbis virus)	Activity (Punta Toro virus)	Activity (Feline coronavirus)	further results
CC(C)OC(=O)OCOP(=O)(COCCOc1cc(N)nc(N)n1)OCOC(=O)OC(C)C	1.01	0.32	0.29	90.1	86.3	> 202	inactive	inactive	inactive	inactive	inactive	inactive	inactive	CC50 at 72 h [6]: 15.1 µM
CCOC(=O)[C@H](Cc1ccccc1)NP(=O)(COCCn1cnc(N)nc1=O)N[C@@H](Cc1ccccc1)C(=O)OCC	39.5	29.4	26.8	15.5	7.5	> 100	inactive	inactive	inactive	inactive	inactive	inactive	inactive	EC50 (Human alphaherpesvirus 1 [9]): 32.5 µM; EC50 (Human alphaherpesvirus 1 [10]): 42 µM; EC50 (Vaccinia virus): > 100 µM; CC50 (HEL): > 100 µM; Activity [11]: inactive; Activity (Influenza A virus): inactive; Activity (Influenza A virus H3N2): inactive; Activity (Influenza B virus): inactive
